Measurements reported in ChEMBL document CHEMBL1944580, “Synthesis of novel sulfonamide-1,2,4-triazoles, 1,3,4-thiadiazoles and 1,3,4-oxadiazoles, as potential antibacterial and antifungal agents. Biological evaluation and conformational analysis studies” (2012).
Converted amounts (≈) assume the structure as drawn.

What was measured:
Bacillus cereus [1] = test: Antibacterial activity against Bacillus cereus clinical isolate after 24 hrs by micro dilution method; format: functional
Procedure, shortened: (§1)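 Microdilution MIC in 96-well plates. Bacterial suspensions adjusted in sterile saline to 1.0 × 10^5 CFU/ml, giving 1.0 × 10^4 cfu per well in LB broth. Compounds tested at up to 1 mg/ml. Plates incubated 24 h. MIC taken as the lowest concentration with no visible growth under a binocular microscope. OD at 655 nm was also read against a blank and the positive control. Streptomycin and ampicillin were the positive controls.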

Enterobacter cloacae [2] = test: Antibacterial activity against Enterobacter cloacae human isolate after 24 hrs by micro dilution method; format: functional; procedure, shortened: as §1
Enterobacter cloacae [3] = test: Antibacterial activity against Enterobacter cloacae human isolate treated for 24 hrs followed by sub-cultivated for 72 hrs by micro dilution method; format: functional
Procedure, shortened: (§2)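 2 µl from each well was serially subcultured into 100 µl fresh broth per well and incubated a further 72 h. MBC is the lowest concentration with no visible growth, taken as 99.5% killing of the original inoculum. Streptomycin and ampicillin were the positive controls.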

Aspergillus flavus [4] = test: Antifungal activity against Aspergillus flavus ATCC 9643 treated for 72 hrs followed by sub-cultivated for 5 days by serial dilution method; format: functional
Procedure, shortened: (§3)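 MFC obtained after the 72 h, 28 °C malt-broth microdilution (spore inoculum about 1.0 × 10^5 per well, compounds from 1 mg/ml DMSO). 2 µl was serially subcultured into 100 µl broth per well and incubated a further 5 days at 28 °C. MFC is the lowest concentration with no visible growth, taken as 99.5% killing of the original inoculum.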

Pseudomonas aeruginosa [5] = test: Antibacterial activity against Pseudomonas aeruginosa ATCC 27853 after 24 hrs by micro dilution method; format: functional; details: ATCC 27853, 24 h; procedure, shortened: as §1
Trichoderma viride [6] = test: Antifungal activity against Trichoderma viride IAM 5061 treated for 72 hrs followed by sub-cultivated for 5 days by serial dilution method; format: functional; procedure, shortened: as §3
Micrococcus flavus [7] = test: Antibacterial activity against Micrococcus flavus ATCC 10240 after 24 hrs by micro dilution method; format: functional; details: ATCC 10240, 24 h; procedure, shortened: as §1
Listeria monocytogenes [8] = test: Antibacterial activity against Listeria monocytogenes NCTC 7973 after 24 hrs by micro dilution method; format: functional; details: NCTC 7973, 24 h; procedure, shortened: as §1
Fulvia fulva [9] = test: Antifungal activity against Fulvia fulva after 72 hrs by serial dilution method; format: functional
Procedure, shortened: (§4)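 Modified microdilution MIC. Spores were washed from malt agar cultures with sterile 0.85% saline containing 0.1% Tween 80 and adjusted to about 1.0 × 10^5 per 100 µl well in malt broth. Compounds were dissolved in DMSO (1 mg/ml). Plates incubated 72 h at 28 °C. MIC is the lowest concentration with no visible growth under a binocular microscope. Bifonazole and ketoconazole were the references.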

Fulvia fulva [10] = test: Antifungal activity against Fulvia fulva treated for 72 hrs followed by sub-cultivated for 5 days by serial dilution method; format: functional; procedure, shortened: as §3
Escherichia coli [11] = test: Antibacterial activity against Escherichia coli ATCC 35210 after 24 hrs by micro dilution method; format: functional; details: ATCC 35210, 24 h; procedure, shortened: as §1
Aspergillus versicolor [12] = test: Antifungal activity against Aspergillus versicolor ATCC 11730 after 72 hrs by serial dilution method; format: functional; details: ATCC 11730, 72 h; procedure, shortened: as §4
Aspergillus niger [13] = test: Antifungal activity against Aspergillus niger ATCC 6275 treated for 72 hrs followed by sub-cultivated for 5 days by serial dilution method; format: functional; procedure, shortened: as §3
Penicillium ochrochloron [14] = test: Antifungal activity against Penicillium ochrochloron ATCC 9112 treated for 72 hrs followed by sub-cultivated for 5 days by serial dilution method; format: functional; procedure, shortened: as §3
Bacillus cereus [15] = test: Antibacterial activity against Bacillus cereus clinical isolate treated for 24 hrs followed by sub-cultivated for 72 hrs by micro dilution method; format: functional; procedure, shortened: as §2
Aspergillus niger [16] = test: Antifungal activity against Aspergillus niger ATCC 6275 after 72 hrs by serial dilution method; format: functional; details: ATCC 6275, 72 h; procedure, shortened: as §4
Talaromyces funiculosus [17] = test: Antifungal activity against Penicillium funiculosum ATCC 36839 treated for 72 hrs followed by sub-cultivated for 5 days by serial dilution method; format: functional; procedure, shortened: as §3
Aspergillus fumigatus [18] = test: Antifungal activity against Aspergillus fumigatus human isolate after 72 hrs by serial dilution method; format: functional; procedure, shortened: as §4
Micrococcus flavus [19] = test: Antibacterial activity against Micrococcus flavus ATCC 10240 treated for 24 hrs followed by sub-cultivated for 72 hrs by micro dilution method; format: functional; procedure, shortened: as §2
Staphylococcus aureus [20] = test: Antibacterial activity against Staphylococcus aureus ATCC 6538 after 24 hrs by micro dilution method; format: functional; details: ATCC 6538, 24 h; procedure, shortened: as §1
Salmonella typhimurium [21] = test: Antibacterial activity against Salmonella Typhimurium ATCC 13311 treated for 24 hrs followed by sub-cultivated for 72 hrs by micro dilution method; format: functional, Salmonella enterica subsp. enterica serovar Typhimurium; details: Salmonella enterica; procedure, shortened: as §2
Listeria monocytogenes [22] = test: Antibacterial activity against Listeria monocytogenes NCTC 7973 treated for 24 hrs followed by sub-cultivated for 72 hrs by micro dilution method; format: functional; procedure, shortened: as §2
Penicillium ochrochloron [23] = test: Antifungal activity against Penicillium ochrochloron ATCC 9112 after 72 hrs by serial dilution method; format: functional; details: ATCC 9112, 72 h; procedure, shortened: as §4
Staphylococcus aureus [24] = test: Antibacterial activity against Staphylococcus aureus ATCC 6538 treated for 24 hrs followed by sub-cultivated for 72 hrs by micro dilution method; format: functional; procedure, shortened: as §2
Trichoderma viride [25] = test: Antifungal activity against Trichoderma viride IAM 5061 after 72 hrs by serial dilution method; format: functional; details: IAM 5061, 72 h; procedure, shortened: as §4
Aspergillus flavus [26] = test: Antifungal activity against Aspergillus flavus ATCC 9643 after 72 hrs by serial dilution method; format: functional; details: ATCC 9643, 72 h; procedure, shortened: as §4
Salmonella typhimurium [27] = test: Antibacterial activity against Salmonella Typhimurium ATCC 13311 after 24 hrs by micro dilution method; format: functional, Salmonella enterica subsp. enterica serovar Typhimurium; details: Salmonella enterica, ATCC 13311, 24 h; procedure, shortened: as §1
Aspergillus versicolor [28] = test: Antifungal activity against Aspergillus versicolor ATCC 11730 treated for 72 hrs followed by sub-cultivated for 5 days by serial dilution method; format: functional; procedure, shortened: as §3
Escherichia coli [29] = test: Antibacterial activity against Escherichia coli ATCC 35210 treated for 24 hrs followed by sub-cultivated for 72 hrs by micro dilution method; format: functional; procedure, shortened: as §2
Aspergillus fumigatus [30] = test: Antifungal activity against Aspergillus fumigatus human isolate treated for 72 hrs followed by sub-cultivated for 5 days by serial dilution method; format: functional; procedure, shortened: as §3
Talaromyces funiculosus [31] = test: Antifungal activity against Penicillium funiculosum ATCC 36839 after 72 hrs by serial dilution method; format: functional; details: ATCC 36839, 72 h; procedure, shortened: as §4
Pseudomonas aeruginosa [32] = test: Antibacterial activity against Pseudomonas aeruginosa ATCC 27853 treated for 24 hrs followed by sub-cultivated for 72 hrs by micro dilution method; format: functional; procedure, shortened: as §2

MIC (Bacillus cereus [1]) [µM] | MIC (Enterobacter cloacae [2]) [µM] | MIC (Pseudomonas aeruginosa [5]) [µM] | MIC (Micrococcus flavus [7]) [µM] | MIC (Listeria monocytogenes [8]) [µM] | MIC (Fulvia fulva [9]) [µM] | MIC (Escherichia coli [11]) [µM] | MIC (Aspergillus versicolor [12]) [µM] | MIC (Aspergillus niger [16]) [µM] | MIC (Aspergillus fumigatus [18]) [µM] | MIC (Staphylococcus aureus [20]) [µM] | Structure (SMILES) | MBC (Enterobacter cloacae [3]) [µM] | MFC (Aspergillus flavus [4]) [µM] | MFC (Trichoderma viride [6]) [µM] | MFC (Fulvia fulva [10]) [µM] | MFC (Aspergillus niger [13]) [µM] | MFC (Penicillium ochrochloron [14]) [µM] | MBC (Bacillus cereus [15]) [µM] | MFC (Talaromyces funiculosus [17]) [µM] | MBC (Micrococcus flavus [19]) [µM] | also measured
270 (≈ 101 µg/mL) | 270 (≈ 101 µg/mL) | 270 (≈ 101 µg/mL) | 270 (≈ 101 µg/mL) | 270 (≈ 101 µg/mL) | 70 (≈ 26.1 µg/mL) | 270 (≈ 101 µg/mL) | 270 (≈ 101 µg/mL) | 70 (≈ 26.1 µg/mL) | 140 (≈ 52.1 µg/mL) | 270 (≈ 101 µg/mL) | CNc1nnc(Cc2cc(OC)c(OC)cc2S(=O)(=O)N(C)C)s1 | 270 (≈ 101 µg/mL) | 270 (≈ 101 µg/mL) | 130 (≈ 48.4 µg/mL) | 70 (≈ 26.1 µg/mL) | 140 (≈ 52.1 µg/mL) | 270 (≈ 101 µg/mL) | 270 (≈ 101 µg/mL) | 270 (≈ 101 µg/mL) | 540 (≈ 201 µg/mL) | MBC (Salmonella typhimurium [21]): 270 µM (≈ 101 µg/mL); MBC (Listeria monocytogenes [22]): 540 µM (≈ 201 µg/mL); MIC (Penicillium ochrochloron [23]): 140 µM (≈ 52.1 µg/mL); MBC (Staphylococcus aureus [24]): 540 µM (≈ 201 µg/mL); MIC (Trichoderma viride [25]): 70 µM (≈ 26.1 µg/mL); MIC (Aspergillus flavus [26]): 140 µM (≈ 52.1 µg/mL); MIC (Salmonella typhimurium [27]): 270 µM (≈ 101 µg/mL); MFC (Aspergillus versicolor [28]): 540 µM (≈ 201 µg/mL); MBC (Escherichia coli [29]): 270 µM (≈ 101 µg/mL); MFC (Aspergillus fumigatus [30]): 270 µM (≈ 101 µg/mL); MIC (Talaromyces funiculosus [31]): 140 µM (≈ 52.1 µg/mL); MBC (Pseudomonas aeruginosa [32]): 270 µM (≈ 101 µg/mL)
260 (≈ 100 µg/mL) | 520 (≈ 201 µg/mL) | 260 (≈ 100 µg/mL) | 260 (≈ 100 µg/mL) | 520 (≈ 201 µg/mL) | 70 (≈ 27.1 µg/mL) | 260 (≈ 100 µg/mL) | 260 (≈ 100 µg/mL) | 130 (≈ 50.2 µg/mL) | 130 (≈ 50.2 µg/mL) | 520 (≈ 201 µg/mL) | CCNc1nnc(Cc2cc(OC)c(OC)cc2S(=O)(=O)N(C)C)s1 | 520 (≈ 201 µg/mL) | 260 (≈ 100 µg/mL) | 130 (≈ 50.2 µg/mL) | 70 (≈ 27.1 µg/mL) | 260 (≈ 100 µg/mL) | 260 (≈ 100 µg/mL) | 260 (≈ 100 µg/mL) | 260 (≈ 100 µg/mL) | 520 (≈ 201 µg/mL) | MBC (Salmonella typhimurium [21]): 260 µM (≈ 100 µg/mL); MBC (Listeria monocytogenes [22]): 520 µM (≈ 201 µg/mL); MIC (Penicillium ochrochloron [23]): 130 µM (≈ 50.2 µg/mL); MBC (Staphylococcus aureus [24]): 520 µM (≈ 201 µg/mL); MIC (Trichoderma viride [25]): 70 µM (≈ 27.1 µg/mL); MIC (Aspergillus flavus [26]): 130 µM (≈ 50.2 µg/mL); MIC (Salmonella typhimurium [27]): 260 µM (≈ 100 µg/mL); MFC (Aspergillus versicolor [28]): 520 µM (≈ 201 µg/mL); MBC (Escherichia coli [29]): 260 µM (≈ 100 µg/mL); MFC (Aspergillus fumigatus [30]): 260 µM (≈ 100 µg/mL); MIC (Talaromyces funiculosus [31]): 130 µM (≈ 50.2 µg/mL); MBC (Pseudomonas aeruginosa [32]): 260 µM (≈ 100 µg/mL)
